# What was measured:
# MDA-MB-468 = experiment: Antiproliferation activity against human MDA-MB-468 cells assessed as reduction in cell viability incubated for 72 hr by MTT assay; format: functional, cell-based; details: MDA-MB-468, 72 h
# Method in brief: (§1)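 MTT assay. Cells were plated overnight and exposed to a range of concentrations for 72 h. MTT was then added for 4 h and absorbance read at 570 nm. Inhibition% = [(control − compound)/(control − blank)] × 100. IC50 was fitted from the curves. Mean ± S.D. of 3–5 separate experiments. RPMI 1640 + 10% FBS; MCF10A in DMEM/F12 with 5% horse serum, EGF, hydrocortisone, insulin and cholera toxin.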
# [1] = Inhibition of hedgehog pathway in mouse NIH/3T3 cells harboring GRE-Luc assessed as inhibition of SAG-induced Hh signaling pathway by dual luciferase reporter gene assay; format: cell-based; details: NIH3T3
# Method in brief: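 NIH3T3 cells co-transfected with 8×3' Gli-BS-delta51-Luc II firefly reporter and pRL-TK Renilla plasmid; after 24 h treated with compounds plus SAG (pathway activator). Gli luciferase normalized to Renilla (dual-luciferase read-out); IC50 = concentration halving normalized signal; mean ± S.D. of 3–5 separate experiments.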
# U-251 = experiment: Antiproliferation activity against human U251 cells assessed as reduction in cell viability incubated for 72 hrs by MTT assay; format: functional, cell-based; details: U-251, 72 h; method in brief: as §1
# HeLa = experiment: Antiproliferation activity against human HeLa cells assessed as reduction in cell viability incubated for 72 hrs by MTT assay; format: functional, cell-based; method in brief: as §1
# T47D = experiment: Antiproliferation activity against human T47D cells assessed as reduction in cell viability incubated for 72 hr by MTT assay; format: functional, cell-based; method in brief: as §1
# MDA-MB-231 = experiment: Antiproliferation activity against human MDA-MB-231 cells assessed as reduction in cell viability incubated for 72 hrs measured after 4 hrs by MTT assay; format: functional, cell-based; method in brief: as §1
# AN3-CA = experiment: Antiproliferation activity against human AN3CA cells assessed as reduction in cell viability incubated for 72 hr by MTT assay; format: functional, cell-based; method in brief: as §1
# MCF7 = experiment: Antiproliferation activity against human MCF7 cells assessed as reduction in cell viability incubated for 72 hrs by MTT assay; format: functional, cell-based; details: MCF7, 72 h; method in brief: as §1
# A549 = experiment: Antiproliferation activity against human A549 cells assessed as reduction in cell viability incubated for 72 hrs by MTT assay; format: functional, cell-based; details: A549, 72 h; method in brief: as §1
# [2] = Acute toxicity in Kunming mouse assessed as lethality through intragastric administration observed for 14 days; details: in vivo, po
# Method in brief: (§2)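 Kunming mice, groups of 5 female and 5 male per dose, dosed once by gavage at graded doses; mortality recorded over 14 days as dead/treated and percent. LD50 derived by improved Karber's method: LD50 = lg^-1[xm − i(ΣP − 0.5)], xm log of maximal dose, i log ratio of neighbouring doses; 95% confidence intervals given.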
# Protein smoothened [3] = molecular target: T1, Protein smoothened (Homo sapiens, UniProt Q99835); experiment: Binding affinity to recombinant human Smo receptor assessed as association constant at equilibrium by SPR analysis
# Protein smoothened [4] = molecular target: T1, Protein smoothened; experiment: Binding affinity to recombinant human Smo receptor assessed as association rate constant by SPR analysis
# Method in brief: (§3)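 Surface plasmon resonance with recombinant Smo protein, run in PBS at a flow rate of 2 μL/s and 4 °C. Analytes were injected at 2.5, 5 and 10 μM. The chip was regenerated with 0.5% SDS:glycine-HCl pH 2.0 (1:1). ka, kd, Rmax, KA and KD came from a global fit of the sensorgrams.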
# Protein smoothened [5] = molecular target: T1, Protein smoothened; experiment: Binding affinity to recombinant human Smo receptor assessed as maximum response at equilibrium by SPR analysis; method in brief: as §3
# Protein smoothened [6] = molecular target: T1, Protein smoothened; experiment: Binding affinity to recombinant human Smo receptor assessed as dissociation rate constant by SPR analysis; method in brief: as §3
# [7] = Acute toxicity in Kunming mouse assessed as mortality at 5000 mg/kg, ig observed for 14 days relative to control; format: organism-based; details: in vivo, po, read-out: Activity; method in brief: as §2
# Protein smoothened [8] = molecular target: T1, Protein smoothened; experiment: Binding affinity to recombinant human Smo receptor assessed as dissociation constant at equilibrium by SPR analysis
# T1 sequence (Q99835 whole entry): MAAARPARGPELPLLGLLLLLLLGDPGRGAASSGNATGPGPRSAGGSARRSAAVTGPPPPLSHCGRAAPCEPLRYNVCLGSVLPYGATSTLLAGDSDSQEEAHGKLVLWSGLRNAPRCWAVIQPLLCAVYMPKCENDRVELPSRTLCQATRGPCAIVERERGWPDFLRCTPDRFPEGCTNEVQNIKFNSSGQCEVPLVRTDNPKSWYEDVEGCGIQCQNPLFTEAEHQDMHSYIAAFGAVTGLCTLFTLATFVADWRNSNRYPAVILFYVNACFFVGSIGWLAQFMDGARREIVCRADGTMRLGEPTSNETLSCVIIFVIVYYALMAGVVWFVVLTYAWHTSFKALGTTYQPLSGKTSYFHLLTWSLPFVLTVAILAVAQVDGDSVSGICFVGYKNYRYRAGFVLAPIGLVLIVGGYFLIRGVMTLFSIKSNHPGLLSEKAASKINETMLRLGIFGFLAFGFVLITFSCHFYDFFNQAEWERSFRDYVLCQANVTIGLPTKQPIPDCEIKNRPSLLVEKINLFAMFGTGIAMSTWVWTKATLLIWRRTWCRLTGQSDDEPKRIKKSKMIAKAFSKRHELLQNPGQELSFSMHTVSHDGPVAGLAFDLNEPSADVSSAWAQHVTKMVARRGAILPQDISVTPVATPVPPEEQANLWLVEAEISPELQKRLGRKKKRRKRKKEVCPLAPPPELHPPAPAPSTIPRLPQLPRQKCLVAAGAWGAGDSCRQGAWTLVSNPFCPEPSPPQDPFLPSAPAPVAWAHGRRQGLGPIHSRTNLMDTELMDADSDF
IC50 (MDA-MB-468),IC50 [1],IC50 (U-251),IC50 (HeLa),IC50 (T47D),IC50 (MDA-MB-231),IC50 (MCF7),IC50 (A549),Structure (SMILES),IC50 (AN3-CA),LD50 at 336 h [2],KA (Protein smoothened [3]),Ka (Protein smoothened [4]),Rmax (Protein smoothened [5]),Kdiss (Protein smoothened [6]),mortality at 336 h [7],Kd (Protein smoothened [8])
> 100 µM,8.22 µM,> 100 µM,> 100 µM,> 100 µM,75 µM,> 100 µM,> 100 µM,O=C(Nc1ccc(Cl)c(-c2nnc3c(Cl)cccn23)c1)c1ccc(F)cc1Cl,> 100 µM,–,–,–,–,–,–,–
21.6 µM,0.285 µM,> 100 µM,> 100 µM,> 100 µM,> 100 µM,78.2 µM,61.3 µM,O=C(Nc1ccc(Cl)c(-c2nnc3c(Cl)cccn23)c1)c1ccc(Cl)cc1Cl,84.8 µM,–,–,–,–,–,–,–
> 100 µM,0.77 µM,73.5 µM,> 100 µM,> 100 µM,58.2 µM,> 100 µM,76.9 µM,O=C(Nc1ccc(Cl)c(-c2nnc3c(Cl)cccn23)c1)c1ccccc1,67.6 µM,–,–,–,–,–,–,–
> 100 µM,4.27 µM,44.6 µM,> 100 µM,> 100 µM,37.2 µM,> 100 µM,> 100 µM,CS(=O)(=O)c1ccc(C(=O)Nc2ccc(Cl)c(-c3nnc4c(Cl)cccn34)c2)c(Cl)c1,> 100 µM,–,–,–,–,–,–,–
> 100 µM,0.727 µM,> 100 µM,> 100 µM,83.8 µM,59.9 µM,92.2 µM,> 100 µM,O=C(Nc1ccc(Cl)c(-c2nnc3c(Cl)cccn23)c1)c1ccccc1Cl,> 100 µM,–,–,–,–,–,–,–

# More lines, now with the values behind:
Structure (SMILES),IC50 (MDA-MB-468),IC50 [1],IC50 (U-251),IC50 (HeLa),IC50 (T47D),IC50 (MDA-MB-231),IC50 (MCF7),IC50 (A549),IC50 (AN3-CA),LD50 at 336 h [2],KA (Protein smoothened [3]),Ka (Protein smoothened [4]),Rmax (Protein smoothened [5]),Kdiss (Protein smoothened [6]),mortality at 336 h [7],Kd (Protein smoothened [8])
CS(=O)(=O)c1ccc(C(=O)Nc2ccc(Cl)c(-c3nnc4c(Cl)cccn34)c2)cc1,> 100 µM,1.77 µM,> 100 µM,> 100 µM,> 100 µM,> 100 µM,94.2 µM,> 100 µM,> 100 µM,–,–,–,–,–,–,–
O=C(Nc1ccc(Cl)c(-c2nnc3c(Cl)cccn23)c1)c1ccc(C(F)(F)F)cc1Cl,> 100 µM,5.2 µM,> 100 µM,> 100 µM,> 100 µM,> 100 µM,81.6 µM,> 100 µM,> 100 µM,–,–,–,–,–,–,–
O=C(Nc1ccc(Cl)c(-c2nnc3c(Cl)cccn23)c1)c1ccon1,> 100 µM,> 10 µM,> 100 µM,> 100 µM,> 100 µM,> 100 µM,> 100 µM,42.7 µM,> 100 µM,–,–,–,–,–,–,–
O=C(Nc1ccc(Cl)c(-c2nnc3c(Cl)cccn23)c1)c1cccc(Cl)c1,54.8 µM,0.102 µM,43.1 µM,> 100 µM,30.2 µM,66.1 µM,71.9 µM,52.7 µM,68.4 µM,> 5000 mg/kg,8.21 ×10⁴ /M,101 M⁻¹ s⁻¹,41.2 RU,1.23 ×10⁻³ /s,0%,12.1 µM
O=C(Nc1ccc(Cl)c(-c2nnc3c(Cl)cccn23)c1)c1ccccn1,> 100 µM,1.08 µM,79 µM,75.5 µM,> 100 µM,92 µM,96.4 µM,> 100 µM,> 100 µM,–,–,–,–,–,–,–
